Bioassay records from PubChem.
KCNQ1 act – potentiators or activators of KCNQ1 channel, primary screen, cell-based, thallium flux, high-throughput. AID 2648, 2010. 310,000 compounds, 0.35% hits. CHO-K1 KCNQ1, thallium flux FluxOR fluorescence; active compounds read high. B-score at 10 µM;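 active means fluorescence ratio B-score, a plate-corrected score, at least three library SD, with initial intensity B-score within 5 SD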
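Assay system: CHO-K1 cells stably expressing KCNQ1. Medium: assay buffer for compound exposure, DMSO matched across wells. Timing: 37 °C overnight plating, 90-min dark dye load, 20-min compound pretreatment. Signal: kinetic FluxOR fluorescence, 10 s baseline plus 110 s post-stimulus.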
KCNQ1 inh – inhibitors of human KCNQ1 channel, primary screen, cell-based, thallium flux, high-throughput. CHO-K1 KCNQ1, FluxOR thallium flux fluorescence; active compounds read high. 310,000 compounds, 1.3% hits. AID 2642, 2010. B-score at 10 µM;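 active means compounds whose thallium flux B-score, printed positive for inhibition, exceeds three library SD while starting fluorescence stays within three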;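 further: channel opened by potassium depolarization with thallium stimulus after 20 min compound exposure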
KCNK9 block – KCNK9 potassium channel inhibitors, primary screen, HEK293 cells, thallium flux; B-score at 10 µM; 310,000 compounds, 1.2% hits; FluxOR thallium flux fluorescence; active compounds read low; Potassium channel subfamily K member 9 (Homo sapiens), Q9NPC2;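 active means ratio B-score over 3 SD below the library mean, with starting fluorescence within 5 SD of its mean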;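 further: negative B-score means less thallium flux so channel inhibition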
Kir21 block – inhibitors of mouse Kir2.1 inward-rectifier potassium channel. AID 1672, 2009. HEK293-Kir2.1, FluxOR thallium flux fluorescence; active compounds read low. 310,000 compounds, 0.85% hits. B-score at 10 µM. Inward rectifier potassium channel 2 (Mus musculus), P35561;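 active means fluorescence ratio B-score at or below minus 3 SD of library scores, with starting-brightness B-score within 2 SD, cut at about -4.2 in these data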;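 further: channel flux triggered by added potassium and thallium sulfate stimulus; B-score of peak minus minimum fluorescence over baseline after thallium stimulus; more negative B-score means stronger Kir2.1 block with less thallium influx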
hERG rescue – hERG rescue from dofetilide block, primary screen, cell-based, CHO-hERG, FluxOR thallium flux, dofetilide IC70; dofetilide IC70 present; activation (rescue from dofetilide block), less the hit threshold, % at 10 µM; 310,000 compounds, 0.51% hits; AID 1511, 2009;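 active means activation above the mean of controls blocked by dofetilide plus 5 SD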;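 further: thallium influx through hERG after potassium depolarization seen as dye fluorescence rise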
KCNK3 inh – human KCNK3 channel inhibitors, primary screen, CHO cells, FluxOR thallium flux, B-score. Potassium channel subfamily K member 3 (Homo sapiens), O14649. B-score at 10 µM. 340,000 compounds, 0.84% hits. FluxOR fluorescence; active compounds read low. AID 602410, 2012;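 active means B-score under library mean minus 4 SD, starting fluorescence ratio at most library mean plus 5 SD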;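 further: more negative B-score means stronger inhibition of thallium flux through KCNK3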
KCNK3 confirm – retest of human KCNK3 channel inhibitors, confirmation, CHO cells, FluxOR thallium flux, triplicate | shares compounds with KCNK3 inh | FluxOR fluorescence; 0% buffer, 100% carvedilol maximal block | ratio percent of control, % at 10 µM | 2,400 compounds, 99% hits;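 active means ratio percent of control, averaged over triplicates, above buffer control mean plus 5 SD, cut at about 64% in these data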;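 further: ratio is the fluorescence rise from min to max over baseline after thallium stimulus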
KCNK3 noninduced – thallium flux inhibition in non-induced cells, primary screen, counter-screen for KCNK3 inhibitor project, cell-based, non-induced KCNK3 line, FluxOR thallium, triplicate. shares compounds with KCNK3 inh. non-induced KCNK3 parental cells; active compounds read low. thallium flux ratio (lower = more inhibition) at 10 µM. 2,400 compounds, 40% hits. AID 651747, 2012;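 active means thallium flux ratio, averaged over three wells, more than 5 SD below the buffer control mean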;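 further: host cells are CHO cells without KCNK3 induction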
Numbers stand for hits; – = inactive; · = not tested or not shown. Compounds with a hit are over-represented: about 3.8% of the library has one in this group of screens.

SMILES	KCNQ1 act	KCNQ1 inh	KCNK9 block	Kir21 block	hERG rescue	KCNK3 inh	KCNK3 confirm	KCNK3 noninduced
O=C(NCCSCc1c(F)cccc1Cl)Nc1ccccc1	–	–	–	–	–	–	·	·
CCC(C)NS(=O)(=O)c1ccc(S(=O)(=O)N2CCCC3(CCCCC3)C2)cc1 (stereo not given)	–	–	–	–	–	-9	118	0.14
O=C1Nc2ccccc2C12OCC(COc1ccc(Cl)cc1)O2 (stereo not given)	–	–	–	–	–	-10	108	–
O=C(CN1C(=O)NC2(CCCC2)C1=O)N1CCN(S(=O)(=O)c2cccc(C(F)(F)F)c2)CC1	–	–	–	–	–	–	·	·
O=C(CCSc1nc(-c2ccco2)cc(C(F)(F)F)n1)N1CCCc2ccccc21	–	–	–	–	–	-9.85	99.7	–
Cc1cc(OCC(=O)NCCCn2ccnc2)c2c(C)c(C)c(=O)oc2c1	–	–	–	–	–	–	·	·
CCCSc1nc(N2CCOCC2)c2c(c1C#N)CCCC2	–	–	–	–	–	-12	112	0.15
Cc1ccc2nc(-c3ccc(NC(=O)c4ccco4)cc3)[nH]c2c1	–	–	–	–	–	–	·	·
N/C(=N\OC(=O)c1cccc2ccccc12)c1cccc([N+](=O)[O-])c1	–	–	–	–	–	–	·	·
COc1cccc(NC(=O)CN(C)CC(=O)Nc2ccc(C)cc2Cl)c1	–	–	–	–	–	–	·	·
Cc1ccc2c(Cl)cc(Cl)c(OCC(=O)Nc3cc(S(=O)(=O)N(C)C)ccc3C)c2n1	–	–	–	–	–	-9.1	90	0.15
CN1CCN(C2Cc3ccc(F)cc3Sc3cc(F)c(Cl)cc32)CC1 (stereo not given)	–	–	–	–	–	–	·	·
Cc1ccc(S(=O)(=O)NCC(=O)OCC(=O)c2c(N)n(C)c(=O)n(C)c2=O)cc1	–	–	–	–	–	–	·	·
Cc1ccc2[nH]c3c(N4CCN(Cc5ccccc5)CC4)ncnc3c2c1	–	–	–	–	–	-10.1	130.0	0.112
Cc1ccc(NC(=O)NC2CCCN2S(=O)(=O)c2ccc(Cl)cc2)cc1 (stereo not given)	–	–	–	–	–	–	·	·
O=C(Nc1cccc(C(F)(F)F)c1)c1cccnc1	–	–	–	–	–	–	·	·
O=C(N/C=C/c1ccco1)Nc1cccc(Cl)c1	–	6	–	–	–	-9.32	93.7	0.143
COC(=O)c1nnn(-c2nonc2N)c1CSc1nnc(N)s1	–	–	–	–	–	–	·	·
O=C(N/N=C/c1ccccc1F)c1cccc(NC(=O)c2ccccc2Cl)c1	–	–	–	–	–	-8.79	106.7	0.157
CN(CCOc1ccc(Cl)cc1)CC(=O)Nc1ccc(OC(F)(F)F)cc1	–	–	–	–	–	-9.1	108	0.15
COc1cccc(-c2nc(C(=O)NCC3CCCO3)cc3c2[nH]c2ccccc23)c1 (stereo not given)	–	–	-6.76	–	–	-10.8	63.7	0.149
COc1ccc(C(Sc2ccccc2)c2ccccc2)cc1OC (stereo not given)	–	–	–	–	–	–	·	·
COC(=O)c1sc2nc(N3CCCCC3)c3c(c2c1N)CCCC3	–	–	–	–	–	-11	104	–
O=C(CSc1nc2ccccc2c(=O)n1Cc1ccco1)c1ccc(F)cc1	–	–	–	–	–	-9.6	112	–
COc1ccccc1Oc1ccc(S(=O)(=O)N2CCCCC2C)cc1 (stereo not given)	–	–	–	–	–	-12	108	0.16
SMILES	KCNQ1 act	KCNQ1 inh	KCNK9 block	Kir21 block	hERG rescue	KCNK3 inh	KCNK3 confirm	KCNK3 noninduced
Cc1ccc(SCC(=O)N2c3ccccc3Sc3ccccc32)cc1	–	–	–	–	–	-9.6	105	0.16
CCc1ccccc1NC(=O)CNC(=O)CCNC(=O)Nc1ccccc1	·	·	·	·	·	–	·	·
COc1ccc(CCn2c(-c3ccc(OC)cc3)nc3c(c(=O)c4ccccc4n3C)c2=O)cc1	–	–	–	–	–	–	·	·
Cc1cccc(C(=O)c2cnc3ccccc3c2-c2ccccc2)c1	–	–	-6.73	–	–	-11.4	129.0	0.137
CCOc1ccccc1CN1C(=O)C2(OCCO2)c2ccccc21	–	–	–	–	–	-9.67	108.3	–
Cc1ccc(NC(=S)NNC(=O)C2CC2c2ccc(C)cc2)cc1 (stereo not given)	–	–	–	–	–	–	·	·
CCOC(=O)C1=C(C)OC(N)=C(C#N)C1c1cc(OC)c2c(c1)OCO2 (stereo not given)	–	–	–	–	–	-9.7	94	–
CCOc1ccc2cc(S(=O)(=O)n3ccnc3C)ccc2c1	–	–	–	–	–	–	·	·
Cc1ccc(C(C)C)c(OCCN)c1	–	–	–	–	–	–	·	·
CNc1c(NS(=O)(=O)c2ccc(Cl)cc2)c(=O)oc2ccccc12	–	–	–	–	–	–	·	·
CN(Cc1ccccc1F)C(=O)COc1ccc(C(=O)c2ccccc2)cc1	–	–	-7.73	–	–	-12	119.0	–
O=C(C1CCCN(S(=O)(=O)c2cc(Cl)ccc2Cl)C1)N1CCOCC1 (stereo not given)	–	–	–	–	–	–	·	·
Cc1ccccc1C(=O)Nc1cccc(NC(=O)c2ccc(F)cc2)c1	–	–	–	–	–	–	·	·
CC1CC(=O)Nc2ccccc2N1S(=O)(=O)c1ccc(F)cc1F (stereo not given)	–	–	–	–	–	–	·	·
CC1CCc2sc(C(=O)N/N=C/c3ccc(O)cc3)cc2C1 (stereo not given)	–	–	–	–	–	-10	57	–
Cc1onc(-c2ccccc2)c1-c1csc(COc2ccccc2)n1	–	–	-7.76	–	–	-11.8	96.0	0.139
Cc1ccccc1-n1nnnc1SCc1ncc(-c2ccccc2)o1	–	–	–	–	–	-9.4	99	–
